Assay results from different studies.
Protocols differ between the studies behind these lines.
Matrix: plasma
Route: oral

SMILES | test system | conditions | AUC(0-inf) [ng·h/mL]
CC(C)n1cc(C#N)c2cc(-n3cc(C(=O)O)cn3)ccc21 | human | 25 mg, single dose, fasted, healthy volunteers | 5190
CCc1nc2c(C)cc(N3CCN(CC(=O)N4CC(O)C4)CC3)cn2c1N(C)c1nc(-c2ccc(F)cc2)c(C#N)s1 | human | 300 mg, fed, healthy volunteers | 16400
Cn1cc(-c2ccc(S(=O)(=O)[C@@H]3C[C@@H](C(=O)NC4(C#N)CC4)N(C(=O)C4(C(F)(F)F)CC4)C3)c(C(F)(F)F)c2)cn1 | human | 30 mg, single dose, fasted, healthy volunteers | 3240
COc1ccc([C@@H]2CN(C(=O)[C@@H](O)CO)C[C@@]2(C)[C@@H](C)O)cc1OC1CN(c2ccc(C)cn2)C1 | human | 1.5 mg, single dose, healthy volunteers | 524
C[C@@]1(c2cc(NC(=O)c3ccc(C#N)cn3)ccc2F)C=CSC(N)=N1 | human | 150 mg, single dose | 14500
CO[C@H]1CC[C@H](N2C(=O)CNc3ncc(-c4ccc(C(C)(C)O)nc4)nc32)CC1 | human | 45 mg, patients | 1690
CC(C)(O)c1ccccc1-c1ccc2[nH]c(/C=C/c3ccc(C(F)(F)F)cc3)nc2c1 | male human | 10 mg, single dose, fasted | 2110
CC(C)(Sc1ccncc1-c1ccc(C#N)c2ccccc12)C(=O)O | male human | 20 mg, single dose, fasted, healthy volunteers | 540
